Reference: ChEMBL document CHEMBL4433251, “Discovery of BR102375, a new class of non-TZD PPARγ full agonist for the treatment of type 2 diabetes” (Bioorg Med Chem Lett, 2019)
Active and inactive are the calls of the source. The calls are words filed in the database; no cut-off is given here.

Key:
[1] = target: T1, Peroxisome proliferator-activated receptor gamma (Mus musculus) (UniProt P37238); assay: Agonist activity at GAL4-tagged mouse PPARgamma LBD expressed in monkey CV1 cells assessed as receptor transactivation incubated for 24 hrs by luciferase reporter gene assay relative to telmisartan; format: cell-based
T1 sequence (whole entry): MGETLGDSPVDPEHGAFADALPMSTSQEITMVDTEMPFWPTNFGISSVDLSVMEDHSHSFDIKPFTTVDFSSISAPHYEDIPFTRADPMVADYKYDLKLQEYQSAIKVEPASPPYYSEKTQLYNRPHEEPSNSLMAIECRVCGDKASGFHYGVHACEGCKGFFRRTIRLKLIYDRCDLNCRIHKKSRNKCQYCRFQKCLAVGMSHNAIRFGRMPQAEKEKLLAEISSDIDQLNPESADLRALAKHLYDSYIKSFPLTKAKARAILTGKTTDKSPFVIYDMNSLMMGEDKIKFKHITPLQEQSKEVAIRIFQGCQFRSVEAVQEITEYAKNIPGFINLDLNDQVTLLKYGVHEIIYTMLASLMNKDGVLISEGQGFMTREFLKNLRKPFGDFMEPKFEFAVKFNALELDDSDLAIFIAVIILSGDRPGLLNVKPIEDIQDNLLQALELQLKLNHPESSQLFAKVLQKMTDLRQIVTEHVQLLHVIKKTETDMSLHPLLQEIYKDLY

[2] = target: T2, Peroxisome proliferator-activated receptor gamma (Homo sapiens) (UniProt P37231); assay: Agonist activity at PPARgamma (unknown origin) assessed as receptor transactivation after 24 hrs by TK-PPRE-Luc expressing cells based luciferase reporter gene assay relative to pioglitazone
T2 sequence (whole entry): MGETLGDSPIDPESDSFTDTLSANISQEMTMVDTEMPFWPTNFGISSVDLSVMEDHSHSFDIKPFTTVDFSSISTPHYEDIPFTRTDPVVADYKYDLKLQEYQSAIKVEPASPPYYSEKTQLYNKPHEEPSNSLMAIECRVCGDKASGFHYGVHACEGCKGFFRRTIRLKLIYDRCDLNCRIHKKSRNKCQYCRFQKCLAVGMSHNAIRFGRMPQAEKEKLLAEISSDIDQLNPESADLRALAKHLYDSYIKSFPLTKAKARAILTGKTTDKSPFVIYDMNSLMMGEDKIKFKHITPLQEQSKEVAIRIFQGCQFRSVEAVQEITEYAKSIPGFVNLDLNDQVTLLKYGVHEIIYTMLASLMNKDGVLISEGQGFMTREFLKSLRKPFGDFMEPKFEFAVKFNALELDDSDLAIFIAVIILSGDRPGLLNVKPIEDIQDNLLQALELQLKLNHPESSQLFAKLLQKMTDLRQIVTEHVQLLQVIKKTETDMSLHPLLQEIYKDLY
How it was run: (§1)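 Luciferase reporter gene assay in cells transfected with PPRE and luciferase genes; luciferase induction measured over a range of concentrations to derive EC50 and Amax; Amax expressed as a percentage relative to pioglitazone.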

[3] = target: T3, Peroxisome proliferator-activated receptor gamma (Homo sapiens, UniProt P37231); assay: Agonist activity at PPARgamma (unknown origin) assessed as receptor transactivation after 24 hrs by TK-PPRE-Luc expressing cells based luciferase reporter gene assay; how it was run: as §1
T3 sequence (P37231 whole entry): T2 sequence (whole entry)

CYP2C19 = CYP2C19 (Homo sapiens, UniProt P33261); assay: Inhibition of CYP2C19 (unknown origin) assessed as percentage remaining activity at 10 uM; format: ADME; details: read-out: INH
How it was run: (§2)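 CYP isoforms 1A2, 2C9, 2C19, 2D6, 3A4: % remaining enzyme activity in presence of 10 uM compound.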

CYP2D6 = CYP2D6 (Homo sapiens, UniProt P10635); assay: Inhibition of CYP2D6 (unknown origin) assessed as percentage remaining activity at 10 uM; format: ADME; details: read-out: INH; how it was run: as §2
[4] = Stability in dog liver microsomes assessed as parent compound remaining at 30 mins; format: ADME, Canis lupus familiaris, Microsome; details: read-out: Stability
How it was run: (§3)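 Compound incubated with liver microsomes (mouse, rat, dog, human) for 30 min; stability expressed as % of parent concentration remaining.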

CYP2C9 = CYP2C9 (Homo sapiens, UniProt P11712); assay: Inhibition of CYP2C9 (unknown origin) assessed as enzyme remaining activity at 10 uM; format: ADME; details: read-out: INH; how it was run: as §2
[5] = Cmax in mouse at 10 mg/kg, po; format: ADME, organism-based; set-up: dose 10 mg/kg, route oral; details: in vivo
CYP3A4 = CYP3A4 (Homo sapiens, UniProt P08684); assay: Inhibition of CYP3A4 (unknown origin) assessed as percentage remaining activity at 10 uM; format: ADME; details: read-out: INH; how it was run: as §2
[6] = Stability in rat liver microsomes assessed as parent compound remaining at 30 mins; format: ADME, Microsome; details: read-out: Stability; how it was run: as §3
[7] = Tmax in mouse at 10 mg/kg, po; format: ADME, organism-based; details: in vivo
[8] = Stability in human liver microsomes assessed as parent compound remaining at 30 mins; format: ADME, Microsome; details: read-out: Stability; how it was run: as §3
[9] = Stability in mouse liver microsomes assessed as parent compound remaining at 30 mins; format: ADME, Microsome; details: read-out: Stability; how it was run: as §3
[10] = Half life in mouse at 10 mg/kg, po; format: ADME, organism-based; details: in vivo
CYP1A2 = target: T4, CYP1A2 (Homo sapiens, UniProt P05177); assay: Inhibition of CYP1A2 (unknown origin) assessed as enzyme remaining activity at 10 uM; format: ADME; details: read-out: INH; how it was run: as §2
T4 sequence (P05177 whole entry): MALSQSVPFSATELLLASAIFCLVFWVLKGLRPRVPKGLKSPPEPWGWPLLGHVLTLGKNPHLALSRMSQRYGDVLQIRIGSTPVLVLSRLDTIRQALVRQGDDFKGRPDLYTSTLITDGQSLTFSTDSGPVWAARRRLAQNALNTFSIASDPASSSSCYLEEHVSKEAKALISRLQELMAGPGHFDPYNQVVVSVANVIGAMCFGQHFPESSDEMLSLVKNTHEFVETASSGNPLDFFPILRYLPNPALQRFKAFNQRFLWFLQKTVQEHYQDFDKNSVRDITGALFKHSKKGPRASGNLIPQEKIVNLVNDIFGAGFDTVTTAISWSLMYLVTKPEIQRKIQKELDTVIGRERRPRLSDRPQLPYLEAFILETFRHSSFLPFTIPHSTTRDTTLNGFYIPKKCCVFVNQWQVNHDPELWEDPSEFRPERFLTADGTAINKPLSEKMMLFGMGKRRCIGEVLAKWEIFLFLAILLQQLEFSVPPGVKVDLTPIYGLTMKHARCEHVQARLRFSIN

[11] = AUClast in mouse at 10 mg/kg, po; format: ADME, organism-based; set-up: dose 10 mg/kg, route oral, time 0 - last; details: in vivo
hERG (KCNH2) = hERG (KCNH2) (Homo sapiens, UniProt Q12809); assay: Inhibition of human ERG at 10 uM
How it was run: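 hERG: % inhibition measured at 10 µM.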

Mus musculus [12] = assay: Antidiabetic activity in db/db mouse assessed as reduction in blood glucose level at 30 mg/kg, po administered daily once for 2 weeks and measured on day 14 by OGTT method; format: functional, organism-based
[13] = Toxicity in db/db mouse assessed as reduction in food intake at 30 mg/kg, po administered daily once and measured on day 7; format: organism-based; details: in vivo
Mus musculus [14] = assay: Antidiabetic activity in db/db mouse assessed as reduction in random blood glucose level at 30 mg/kg, po administered daily once for 2 weeks; format: functional, organism-based
Mus musculus [15] = assay: Antidiabetic activity in db/db mouse assessed as reduction in body weight gain at 30 mg/kg, po administered daily once for 2 weeks; format: functional, organism-based

Sequence of CYP2D6 (P10635 whole entry): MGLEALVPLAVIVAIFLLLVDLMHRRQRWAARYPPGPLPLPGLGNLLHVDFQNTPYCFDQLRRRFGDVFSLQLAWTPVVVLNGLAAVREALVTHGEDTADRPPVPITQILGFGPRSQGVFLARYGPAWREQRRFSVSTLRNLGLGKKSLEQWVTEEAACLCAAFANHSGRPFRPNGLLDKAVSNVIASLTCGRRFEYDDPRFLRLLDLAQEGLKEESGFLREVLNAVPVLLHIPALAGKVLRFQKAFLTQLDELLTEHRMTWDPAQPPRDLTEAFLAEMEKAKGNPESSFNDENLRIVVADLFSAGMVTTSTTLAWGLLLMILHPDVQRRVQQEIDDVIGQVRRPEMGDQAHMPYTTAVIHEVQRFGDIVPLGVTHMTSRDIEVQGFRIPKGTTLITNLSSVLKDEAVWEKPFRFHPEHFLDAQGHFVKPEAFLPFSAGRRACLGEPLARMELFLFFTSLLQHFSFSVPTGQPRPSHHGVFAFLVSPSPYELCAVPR
Sequence of CYP3A4 (P08684 whole entry): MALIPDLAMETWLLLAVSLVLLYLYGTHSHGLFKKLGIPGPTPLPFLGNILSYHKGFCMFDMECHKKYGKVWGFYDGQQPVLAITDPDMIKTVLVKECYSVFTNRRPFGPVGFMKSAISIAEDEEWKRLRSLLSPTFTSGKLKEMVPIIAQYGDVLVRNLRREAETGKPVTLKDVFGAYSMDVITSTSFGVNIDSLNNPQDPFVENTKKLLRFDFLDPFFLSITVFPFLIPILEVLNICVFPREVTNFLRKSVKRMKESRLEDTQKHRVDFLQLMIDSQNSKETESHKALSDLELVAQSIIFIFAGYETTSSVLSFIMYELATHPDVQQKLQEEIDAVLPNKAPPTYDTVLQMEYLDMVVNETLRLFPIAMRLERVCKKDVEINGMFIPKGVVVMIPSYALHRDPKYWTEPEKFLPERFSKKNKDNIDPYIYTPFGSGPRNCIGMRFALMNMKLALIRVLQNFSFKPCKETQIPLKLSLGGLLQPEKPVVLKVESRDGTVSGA
Sequence of CYP2C9 (P11712 whole entry): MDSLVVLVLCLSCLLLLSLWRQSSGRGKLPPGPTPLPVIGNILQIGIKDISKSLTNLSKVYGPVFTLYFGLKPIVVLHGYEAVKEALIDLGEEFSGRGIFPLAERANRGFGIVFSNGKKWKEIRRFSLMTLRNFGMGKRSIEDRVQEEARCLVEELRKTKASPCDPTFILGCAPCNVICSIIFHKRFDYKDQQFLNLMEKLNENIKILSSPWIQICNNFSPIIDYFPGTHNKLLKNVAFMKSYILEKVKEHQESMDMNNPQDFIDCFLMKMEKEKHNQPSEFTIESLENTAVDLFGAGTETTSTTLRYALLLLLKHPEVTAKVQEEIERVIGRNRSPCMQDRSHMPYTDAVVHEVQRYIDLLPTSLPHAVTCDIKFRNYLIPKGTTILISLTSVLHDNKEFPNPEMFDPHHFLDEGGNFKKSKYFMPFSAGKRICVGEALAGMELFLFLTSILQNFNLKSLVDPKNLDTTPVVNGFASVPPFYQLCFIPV
Sequence of hERG (KCNH2) (Q12809 whole entry): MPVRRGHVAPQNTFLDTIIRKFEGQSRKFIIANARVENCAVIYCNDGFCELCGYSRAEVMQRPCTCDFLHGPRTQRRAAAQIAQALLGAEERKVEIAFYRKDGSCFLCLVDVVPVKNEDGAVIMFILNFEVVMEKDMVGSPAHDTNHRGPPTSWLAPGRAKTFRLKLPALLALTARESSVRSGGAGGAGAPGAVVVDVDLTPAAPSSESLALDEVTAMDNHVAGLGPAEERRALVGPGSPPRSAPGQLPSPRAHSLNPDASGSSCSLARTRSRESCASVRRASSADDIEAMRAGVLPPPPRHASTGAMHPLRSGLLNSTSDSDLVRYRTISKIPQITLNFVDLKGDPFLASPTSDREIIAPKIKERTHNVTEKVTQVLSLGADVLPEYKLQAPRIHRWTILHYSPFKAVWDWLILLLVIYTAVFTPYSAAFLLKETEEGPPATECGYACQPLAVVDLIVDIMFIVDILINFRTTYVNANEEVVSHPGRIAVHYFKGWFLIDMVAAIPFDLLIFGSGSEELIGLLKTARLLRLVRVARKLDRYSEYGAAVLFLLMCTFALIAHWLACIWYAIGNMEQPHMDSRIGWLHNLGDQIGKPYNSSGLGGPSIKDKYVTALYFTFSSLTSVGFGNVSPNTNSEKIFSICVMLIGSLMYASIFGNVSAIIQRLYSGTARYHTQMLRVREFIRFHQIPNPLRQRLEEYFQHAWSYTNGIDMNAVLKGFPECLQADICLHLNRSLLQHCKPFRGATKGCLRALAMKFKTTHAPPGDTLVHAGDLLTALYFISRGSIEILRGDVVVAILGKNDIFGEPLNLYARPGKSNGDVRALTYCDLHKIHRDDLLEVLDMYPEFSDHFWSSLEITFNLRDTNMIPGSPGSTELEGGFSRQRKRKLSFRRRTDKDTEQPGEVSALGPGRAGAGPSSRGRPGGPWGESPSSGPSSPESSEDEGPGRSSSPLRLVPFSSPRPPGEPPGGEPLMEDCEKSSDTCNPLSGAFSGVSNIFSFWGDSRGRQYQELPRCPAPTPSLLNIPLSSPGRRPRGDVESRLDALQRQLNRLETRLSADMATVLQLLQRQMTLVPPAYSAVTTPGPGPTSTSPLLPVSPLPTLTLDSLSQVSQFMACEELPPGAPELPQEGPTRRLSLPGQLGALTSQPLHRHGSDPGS
Sequence of CYP2C19 (P33261 whole entry, canonical isoform): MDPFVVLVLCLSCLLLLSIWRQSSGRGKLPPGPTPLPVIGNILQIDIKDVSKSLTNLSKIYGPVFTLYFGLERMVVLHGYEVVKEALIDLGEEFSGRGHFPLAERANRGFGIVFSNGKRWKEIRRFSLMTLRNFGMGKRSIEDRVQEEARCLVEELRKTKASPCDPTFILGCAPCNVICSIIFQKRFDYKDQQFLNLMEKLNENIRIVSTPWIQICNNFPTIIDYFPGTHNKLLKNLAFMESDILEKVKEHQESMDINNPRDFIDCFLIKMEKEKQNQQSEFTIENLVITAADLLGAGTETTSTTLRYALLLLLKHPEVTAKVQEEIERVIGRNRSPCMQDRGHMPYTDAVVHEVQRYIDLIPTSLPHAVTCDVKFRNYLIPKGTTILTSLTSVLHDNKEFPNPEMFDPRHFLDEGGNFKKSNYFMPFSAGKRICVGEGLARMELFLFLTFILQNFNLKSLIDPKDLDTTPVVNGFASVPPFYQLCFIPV

Row | Compound | %max [1] | %max [2] | EC50 [3] | further results
1 | CCCCc1nc(C(C)C)c(Cc2nnc(C(C)(C)C)s2)c(=O)n1Cc1ccc(-c2ccccc2-c2noc(=O)[nH]2)cc1 | 180% | – | – | –
2 | CCCCc1nc(C)c(Cc2nc(C)no2)c(=O)n1Cc1ccc(-c2ccccc2-c2noc(=O)[nH]2)cc1 | 136% | – | – | –
3 | CCCCc1nc(C)c(Cc2nc(C3CC3)no2)c(=O)n1Cc1ccc(-c2ccccc2-c2noc(=O)[nH]2)cc1 | – | 89% | 4250 nM | –
4 | CCCCc1nc(C)c(Cc2noc(C(C)C)n2)c(=O)n1Cc1ccc(-c2ccccc2-c2noc(=O)[nH]2)cc1 | 233% | – | – | –
5 | CCCCc1nc(C)c(Cc2nc(C)ns2)c(=O)n1Cc1ccc(-c2ccccc2-c2noc(=O)[nH]2)cc1 | 93% | – | – | –
6 | CCCCc1nc(C(C)C)c(Cc2nnc(C)o2)c(=O)n1Cc1ccc(-c2ccccc2-c2noc(=O)[nH]2)cc1 | 80% | – | – | –
7 | CCCCc1nc(C)c(Cc2nc(C)n[nH]2)c(=O)n1Cc1ccc(-c2ccccc2-c2noc(=O)[nH]2)cc1 | 61% | – | – | –
8 | CCCCc1nc(C(C)C)c(Cc2nc(C3CC3)no2)c(=O)n1Cc1ccc(-c2ccccc2-c2noc(=O)[nH]2)cc1 | – | 102% | 2550 nM | –
9 | CCCCc1nc(C)c(Cc2nc(Cc3ccccc3)no2)c(=O)n1Cc1ccc(-c2ccccc2-c2noc(=O)[nH]2)cc1 | – | 105% | 1750 nM | –
10 | CCCCc1nc(C)c(Cc2nc(Cc3cc(F)cc(F)c3)no2)c(=O)n1Cc1ccc(-c2ccccc2-c2noc(=O)[nH]2)cc1 | – | 72% | 1380 nM | –
11 | CCCCc1nc(C(C)C)c(Cc2nc(C(C)(C)C)no2)c(=O)n1Cc1ccc(-c2ccccc2-c2noc(=O)[nH]2)cc1 | – | 123% | 590 nM | activity at 10 µM (CYP2C19): 78%; activity at 10 µM (CYP2D6): 89%; remaining at 0.5 h [4]: 13%; activity at 10 µM (CYP2C9): 33%; Cmax [5]: 547 ng/mL; activity at 10 µM (CYP3A4): 50%; remaining at 0.5 h [6]: 13%; Tmax [7]: 19.8 min; remaining at 0.5 h [8]: 12%; remaining at 0.5 h [9]: 24%; half-life [10]: 49.2 min; activity at 10 µM (CYP1A2): 92%; AUC(0-t) [11]: 581 ng·h/mL; inhibition at 10 µM (hERG (KCNH2)): 16%
12 | CCCCc1nc(C)c(Cc2nc(Cc3ccc(F)cc3)no2)c(=O)n1Cc1ccc(-c2ccccc2-c2noc(=O)[nH]2)cc1 | – | 81% | 2410 nM | –
13 | CCCCc1nc(C)c(Cc2nnc(C)s2)c(=O)n1Cc1ccc(-c2ccccc2-c2noc(=O)[nH]2)cc1 | 71% | – | – | –
14 | CCCCc1nc(C)c(Cc2noc(C(C)(C)C)n2)c(=O)n1Cc1ccc(-c2ccccc2-c2noc(=O)[nH]2)cc1 | 258% | – | – | –
15 | CCCCc1nc(C(C)C)c(Cc2nnc(-c3ccc(OC)cc3)o2)c(=O)n1Cc1ccc(-c2ccccc2-c2noc(=O)[nH]2)cc1 | 73% | – | – | –
16 | CCCCc1nc(C(C)C)c(Cc2nc(Cc3ccccc3)no2)c(=O)n1Cc1ccc(-c2ccccc2-c2noc(=O)[nH]2)cc1 | – | 92% | 1140 nM | –
17 | CCCCc1nc(C(C)C)c(Cc2nc(Cc3ccc(F)cc3)no2)c(=O)n1Cc1ccc(-c2ccccc2-c2noc(=O)[nH]2)cc1 | – | 80% | 1480 nM | –
18 | CCCCc1nc(C)c(Cc2nc(COC)no2)c(=O)n1Cc1ccc(-c2ccccc2-c2noc(=O)[nH]2)cc1 | – | 60% | 3390 nM | –
19 | CCc1ccc(CCOc2ccc(CC3SC(=O)NC3=O)cc2)nc1 (stereo not drawn) [PIOGLITAZONE] | – | – | – | Activity (Mus musculus [12]): Active; Activity [13]: Toxic; Activity (Mus musculus [14]): Active; Activity (Mus musculus [15]): inactive
20 | CCCCc1nc(C)c(Cc2nc(Cc3cccc(F)c3)no2)c(=O)n1Cc1ccc(-c2ccccc2-c2noc(=O)[nH]2)cc1 | – | 82% | 1390 nM | –
21 | CCCCc1nc(C)c(Cc2noc(-c3ccccc3F)n2)c(=O)n1Cc1ccc(-c2ccccc2-c2noc(=O)[nH]2)cc1 | 150% | – | – | –
22 | CCCCc1nc(C)c(Cc2nc(CCOC)no2)c(=O)n1Cc1ccc(-c2ccccc2-c2noc(=O)[nH]2)cc1 | – | 68% | 4210 nM | –
23 | CCCCc1nc(C(C)C)c(Cc2nc(C)no2)c(=O)n1Cc1ccc(-c2ccccc2-c2noc(=O)[nH]2)cc1 | 207% | 93% | 1050 nM | –
24 | CCCCc1nc(C)c(Cc2nc(C(C)C)no2)c(=O)n1Cc1ccc(-c2ccccc2-c2noc(=O)[nH]2)cc1 | – | 101% | 1320 nM | –
25 | CCCCc1nc(C)c(Cc2nnc(-c3ccc(F)cc3)[nH]2)c(=O)n1Cc1ccc(-c2ccccc2-c2noc(=O)[nH]2)cc1 | 71% | – | – | –
26 | CCCCc1nc(C(C)C)c(Cc2nc(C)ns2)c(=O)n1Cc1ccc(-c2ccccc2-c2noc(=O)[nH]2)cc1 | 79% | – | – | –
27 | CCCCc1nc(C(C)C)c(Cc2nnc(C)s2)c(=O)n1Cc1ccc(-c2ccccc2-c2noc(=O)[nH]2)cc1 | 79% | – | – | –
